# Measured values from article PMC3182491 (Investigational new drugs, 2010).
# Where “and” joins values, the source holds several entries; their conditions need not be identical. Identical values can stand only once.
# How the values were obtained:
# [1] = test system: 17-71 canine B-cell lymphoma line; assay: Annexin V-FITC/PI apoptosis detection by flow cytometry, 17-71 cells; format: cell-based
# Method in brief: (§1)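 Cells were seeded at 100,000 per well in fresh medium holding 0, 5, 10 or 20 µM test compound, alongside a vehicle control. They were exposed 24 or 48 h at 37 °C, 5% CO2. Apoptosis was read by Annexin V-FITC/PI staining and flow cytometry, in triplicate. Lines were kept as suspensions in DMEM with P/S, plus 10% FBS (17-71, GL-1) or 20% FBS (CA46). Time and concentration effects were tested by 2-way ANOVA with Tukey or Dunnett post hoc.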
# [2] = test system: GL-1 canine B-cell lymphoma line; assay: Annexin V-FITC/PI apoptosis detection by flow cytometry, GL-1 cells; format: cell-based
# Method in brief: as §1
# [3] = test system: CA46 human B-cell lymphoma line; assay: Annexin V-FITC/PI apoptosis detection by flow cytometry, CA46 cells; format: cell-based
# Method in brief: as §1
# [4] = target: T1, caspase-3 (Canis lupus familiaris, UniProt Q8MKI5); assay: Caspase-3 colorimetric assay in cell lysate, 17-71 cells; format: cell-based, canine; conditions: 10 or 20 µM, incubation ≤ 4 hours
# T1 sequence (Q8MKI5 29-277): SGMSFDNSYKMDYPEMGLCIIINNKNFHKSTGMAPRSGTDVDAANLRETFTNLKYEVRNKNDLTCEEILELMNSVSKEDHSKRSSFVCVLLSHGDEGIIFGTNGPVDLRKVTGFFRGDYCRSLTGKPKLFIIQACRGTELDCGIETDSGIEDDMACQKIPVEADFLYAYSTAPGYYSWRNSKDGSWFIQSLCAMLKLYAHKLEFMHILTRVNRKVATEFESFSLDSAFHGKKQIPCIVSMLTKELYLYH
# Method in brief: (§2)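 Lymphoma cells were exposed to 10 or 20 µM test compound for 0, 1, 2, 4, 24 and 48 h at 37 °C, 5% CO2; hour 0 served as vehicle control. Lysates from 2 million cells per time point went into a colorimetric caspase-3 assay read at 405 nm, run in duplicate. Time points were compared to control by one-way ANOVA with Dunnett's test.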
# [5] = target: T1, caspase-3; assay: Caspase-3 colorimetric assay in cell lysate, GL-1 cells; format: cell-based, canine; conditions: 10 or 20 µM, incubation ≤ 4 hours
# Method in brief: as §2
# [6] = target: T2, caspase-3 (Homo sapiens, UniProt P42574); assay: Caspase-3 colorimetric assay in cell lysate, CA46 cells; format: cell-based; conditions: 10 or 20 µM, incubation ≤ 4 hours
# T2 sequence (P42574 29-277): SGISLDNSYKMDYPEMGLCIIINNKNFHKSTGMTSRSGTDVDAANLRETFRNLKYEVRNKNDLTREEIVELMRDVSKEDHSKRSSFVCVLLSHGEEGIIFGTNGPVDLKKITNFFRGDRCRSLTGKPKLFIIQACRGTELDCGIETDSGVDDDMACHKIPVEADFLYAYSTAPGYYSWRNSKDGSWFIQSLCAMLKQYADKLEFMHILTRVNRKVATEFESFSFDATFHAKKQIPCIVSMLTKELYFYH
# Method in brief: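 CA46 human B-cell lymphoma cells, grown in suspension in DMEM with 20% FBS and P/S at 37 °C, 5% CO2, were exposed to test compound at 10 or 20 µM for 0, 1, 2, 4, 24 and 48 h. Lysate from 2 million cells per time point was assayed with a colorimetric caspase-3 kit read at 405 nm, in duplicate. Activity was compared with vehicle-treated cells (hour 0) by one-way ANOVA and Dunnett's test.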
# [7] = Pharmacokinetics after single IV bolus in healthy dogs; format: in vivo; conditions: dog
# Method in brief: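 Six healthy hound dogs, crossover design with two-week washout. Test compound was freshly made at 15 mg/ml in 2-hydroxypropyl-β-cyclodextrin/sterile water and given at 1.0 mg/kg as a 10-min IV bolus. Jugular plasma was taken at 0-720 min and 24 h and assayed by LC-ES/MS/MS (deuterated internal standard). AUC and AUMC were taken by linear trapezoid extrapolated to infinity; A and B came from a two-compartment fit by residuals; Cls = dose/AUC.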
# [8] = Pharmacokinetics after single oral administration in healthy dogs; format: in vivo; conditions: dog
# Method in brief: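 Same six dogs in crossover, two-week washout. Test compound in 2-hydroxypropyl-β-cyclodextrin/sterile water was given once at 1.0 mg/kg as a 5-min oral slurry. Plasma was sampled at 0, 15, 30, 45, 60, 120, 240, 480, 720 min and 24 h and quantified by LC-ES/MS/MS. A one-compartment absorption model gave K01 and K10, Cmax and Tmax; Clo = dose/AUC0-inf; F = AUC oral/AUC IV × dose ratio.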
# [9] = 1 mg/kg IV, individual dogs A-F, 1 mg/kg
# [10] = 1 mg/kg oral, individual dogs A-F, 1 mg/kg
structure (smiles),measurement,setting,value
C=CCc1cccc(/C=N/NC(=O)CN2CCN(Cc3ccccc3)CC2)c1O [PAC-1],cells staining only for Annexin-V-FITC (early apoptosis),"[1]; 48 hour, 20 µM",approximately 70%
same,apoptotic cells,"[1]; 48 hours, PAC-1 ≥ 10 µM",≥ 60%
same,apoptosis,"[2]; 48 hour, 10 µM",~ 25%
same,cells remaining viable,"[2]; 48 hours, 20 µM",~ 60%
same,fraction of apoptotic cells,[3]; 24 hour exposure,20–35%
same,apoptosis,"[3]; 48 hour, 10 µM",≥ 50%
same,cells undergone apoptosis,"[3]; 48 hours, PAC-1 ≥10 µM",greater than 50%
same,caspase-3 activity in cell lysate vs vehicle-treated control cells,[4],failed to significantly increase
same,caspase-3 activity in cell lysate vs vehicle-treated control cells,[5],failed to significantly increase
same,caspase-3 activity in cell lysate vs vehicle-treated control cells,[6],failed to significantly increase
same,"A (Y intercept, distribution phase)","[7]; 1 mg/kg IV, Mean ± SD, n=6",1483.8 ± 723.0 ng/mL
same,AUC0-inf,"[7]; 1 mg/kg IV, Mean ± SD, n=6",1740 ± 309.6 ngxhr/ml
same,AUMC0-inf,"[7]; 1 mg/kg IV, Mean ± SD, n=6",4805 ± 1211 ngxhrxhr/ml
same,"B (Y intercept, elimination phase)","[7]; 1 mg/kg IV, Mean ± SD, n=6",249.0 ± 172.9 ng/mL
same,Cls (total body clearance),"[7]; 1 mg/kg IV, Mean ± SD, n=6",9.578 ± 1.26 mL/min/kg
same,Vdc (volume of distribution in central compartment),"[7]; 1 mg/kg IV, Mean ± SD, n=6",0.678 ± 0.254 L/kg
same,Vdss (volume of distribution at steady state),"[7]; 1 mg/kg IV, Mean ± SD, n=6",1.643 ± 0.497 L/kg
same,Vdβ (volume of distribution in terminal elimination phase),"[7]; 1 mg/kg IV, Mean ± SD, n=6",2.698 ± 0.865 L/kg
same,t1/2 β (terminal elimination half-life),"[7]; 1 mg/kg IV, Mean ± SD, n=6",3.12 ± 0.67 h
same,"A (Y intercept, distribution phase)",[7]; [9],1065 ng/mL and 2598 ng/mL and 908 ng/mL and 2199 ng/mL and 1119 ng/mL and 1014 ng/mL
same,AUC0-inf,[7]; [9],1730 ngxhr/ml and 2339 ngxhr/ml and 1468 ngxhr/ml and 1645 ngxhr/ml and 1709 ngxhr/ml and 1549 ngxhr/ml
same,AUMC0-inf,[7]; [9],4751 ngxhrxhr/ml and 6167 ngxhrxhr/ml and 3693 ngxhrxhr/ml and 3802 ngxhrxhr/ml and 4247 ngxhrxhr/ml and 6174 ngxhrxhr/ml
same,"B (Y intercept, elimination phase)",[7]; [9],288 ng/ml and 584 ng/ml and 138 ng/ml and 176 ng/ml and 154 ng/ml (2×)
same,Cls (total body clearance),[7]; [9],9.63 mL/min/kg and 7.13 mL/min/kg and 10 mL/min/kg and 10.1 mL/min/kg and 9.75 mL/min/kg and 10.8 mL/min/kg
same,Vdc (volume of distribution in central compartment),[7]; [9],0.739 L/kg and 0.314 L/kg and 0.957 L/kg and 0.421 L/kg and 0.786 L/kg and 0.856 L/kg
same,Vdss (volume of distribution at steady state),[7]; [9],1.587 L/kg and 1.127 L/kg and 1.715 L/kg and 1.405 L/kg and 1.454 L/kg and 2.574 L/kg
same,Vdβ (volume of distribution in terminal elimination phase),[7]; [9],2.260 L/kg and 1.380 L/kg and 3.145 L/kg and 2.699 L/kg and 2.736 L/kg and 3.968 L/kg
same,t1/2 β (terminal half-life),[7]; [9],2.71 h and 2.24 h and 3.20 h and 3.08 h and 3.24 h and 4.26 h
same,average peak plasma concentration,"[7]; 1.0 mg/kg bolus IV, immediately following completion of infusion",2.8 ± 0.6 µM
same,time of average peak plasma concentration following ingestion,[8]; 1.0 mg/kg oral,45 min
same,AUC o-inf.,"[8]; 1 mg/kg oral, Mean ± SD, n=6",310.5 ± 158.5 ng/mL/h
same,Cmax,"[8]; 1 mg/kg oral, Mean ± SD, n=6",77.0 ± 37.5 ng/mL
same,F (absolute oral bioavailability),"[8]; 1 mg/kg oral, Mean ± SD, n=6",17.8 ± 9.5%
same,Oral clearance,"[8]; 1 mg/kg oral, Mean ± SD, n=6",136 ± 79.6 L/h
same,Tmax,"[8]; 1 mg/kg oral, Mean ± SD, n=6",0.84 ± 0.28 h
same,t1/2 K10 (terminal elimination half-life),"[8]; 1 mg/kg oral, Mean ± SD, n=6",2.08 ± 0.26 h
same,AUC o-inf.,[8]; [10],271 ng/mL/h and 408 ng/mL/h and 117 ng/mL/h and 508 ng/mL/h and 145 ng/mL/h and 414 ng/mL/h
same,Cmax,[8]; [10],63.9 ng/mL and 127 ng/mL and 31 ng/mL and 108 ng/mL and 43 ng/mL and 89 ng/mL
same,F (absolute oral bioavailability),[8]; [10],16% and 17% and 8% (2×) and 31% and 27%
same,Oral clearance,[8]; [10],137 L/h and 77 L/h and 236 L/h and 61 L/h and 230 L/h and 75 L/h
same,Tmax,[8]; [10],1.09 h and 0.51 h and 0.90 h and 1.07 h and 0.45 h and 0.99 h
